The values that follow come from ChEMBL document CHEMBL1143736, “Synthesis and antimycobacterial activity of 4-(5-substituted-1,3,4-oxadiazol-2-yl)pyridines” (Bioorg Med Chem, 2007).

The structures appear in SMILES notation. In brackets after ≈: the same amount, converted by molar mass.

Assay type in all cases: functional
For assay [1], the system named is Mycobacterium tuberculosis. The experiment in a line: Antimycobacterial activity against streptomycin, isoniazid, rifampicin, pyrazinamide-resistant Mycobacterium tuberculosis CIBIN 234 isolates. Put shortly:
(§1)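 Modified microplate Alamar Blue assay (MABA). Inoculum came from a log-phase culture matched to McFarland 1, diluted 1:50 in Middlebrook 7H9 to 6 × 10^6 CFU/mL, and prepared just before inoculation.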

Assay [2] has as its system Mycobacterium tuberculosis. The assay can be described thus: Antimycobacterial activity against streptomycin, isoniazid, ethambutol-resistant Mycobacterium tuberculosis CIBIN 112 isolates. In short, it runs like this:
as §1

Assay [3] has as its system Mycobacterium tuberculosis. The assay can be described thus: Antimycobacterial activity against streptomycin and isoniazid-resistant Mycobacterium tuberculosis CIBIN 675 isolates. In short, it runs like this:
as §1

On to `NNC(=O)c1ccncc1` [ISONIAZID], for which the MIC in assay [1] is 58.4 µM (≈ 8.01 µg/mL); in assay [2], 29.2 µM (≈ 4 µg/mL); in assay [3] it was 29.2 µM.
For `Cc1nnc(-c2ccncc2)o1`, the MIC in assay [1] came to 49.7 µM (≈ 8.01 µg/mL); in assay [2], 49.7 µM (≈ 8.01 µg/mL); in assay [3], 49.7 µM.
In the case of `FC(F)(F)c1nnc(-c2ccncc2)o1`, the MIC in assay [1] came out at 37.2 µM (≈ 8.01 µg/mL); in assay [2], 37.2 µM (≈ 8.01 µg/mL); in assay [3], 37.2 µM.
`CN(C)c1ccc(-c2nnc(-c3ccncc3)o2)cc1`: the figures for the MIC in assay [1], in assay [2] and in assay [3] were 30 µM (≈ 8 µg/mL), 30 µM (≈ 8 µg/mL) and 30 µM, respectively.
Take `O=[N+]([O-])c1ccccc1-c1nnc(-c2ccncc2)o1`: the results for the MIC in assay [1], in assay [2] and in assay [3] were 29.9 µM (≈ 8.01 µg/mL), 29.9 µM (≈ 8.01 µg/mL) and 29.9 µM, respectively.
Take `CCCCCCCCCCCCCCCc1nnc(-c2ccncc2)o1`: the MIC is 22.4 µM (≈ 8 µg/mL) in assay [1], 2.8 µM (≈ 1 µg/mL) in assay [2] and 11.2 µM in assay [3].
In the same order, the values of `O=[N+]([O-])c1ccc(-c2nnc(-c3ccncc3)o2)cc1` are 29.9 µM (≈ 8.01 µg/mL), 29.9 µM (≈ 8.01 µg/mL) and 29.9 µM.
Consider `CN[C@@H]1[C@H](O[C@H]2[C@H](O[C@H]3[C@H](O)[C@@H](O)[C@H](N=C(N)N)[C@@H](O)[C@@H]3N=C(N)N)O[C@@H](C)[C@]2(O)C=O)O[C@@H](CO)[C@H](O)[C@H]1O` (stereo in doubt) [STREPTOMYCIN], for which the values for the MIC in assay [1], in assay [2] and in assay [3] were 55 µM (≈ 32 µg/mL), 55 µM (≈ 32 µg/mL) and 6.87 µM, respectively.
With `c1ccc(-c2nnc(-c3ccncc3)o2)cc1`, the figures for the minimal inhibitory concentration (MIC) in assay [1], in assay [2] and in assay [3] were 35.9 µM (≈ 8.01 µg/mL), 35.9 µM (≈ 8.01 µg/mL) and 35.9 µg/mL, respectively.
Consider `c1cc(-c2nnc(-c3ccncc3)o2)ccn1`, for which the values for the MIC in assay [1], in assay [2] and in assay [3] were 35.7 µM (≈ 8.01 µg/mL), 35.7 µM (≈ 8.01 µg/mL) and 35.7 µM, respectively.
On to `ClCc1nnc(-c2ccncc2)o1`, for which the MIC is 41 µM (≈ 8.03 µg/mL) in assay [1], 41 µM (≈ 8.03 µg/mL) in assay [2] and 41 µM in assay [3].
Consider `CO[C@H]1/C=C/O[C@@]2(C)Oc3c(C)c(O)c4c(O)c(c(/C=N/N5CCN(C)CC5)c(O)c4c3C2=O)NC(=O)/C(C)=C\C=C\[C@H](C)[C@H](O)[C@@H](C)[C@@H](O)[C@@H](C)[C@H](OC(C)=O)[C@@H]1C` [RIFAMPIN], for which the values for the MIC in assay [1], in assay [2] and in assay [3] were 122 µM (≈ 100 µg/mL), 3.79 µM (≈ 3.12 µg/mL) and 0.94 µM, respectively.
The matching figures for `O=[N+]([O-])c1cc(-c2nnc(-c3ccncc3)o2)cc([N+](=O)[O-])c1`: 25.5 µM (≈ 8 µg/mL), 12.8 µM (≈ 4 µg/mL) and 25.5 µM.
The matching figures for `CCCCCCCCCCCCCCCCCc1nnc(-c2ccncc2)o1`: 20.8 µM (≈ 8 µg/mL), 2.59 µM (≈ 0.999 µg/mL) and 10.4 µM.
In turn, `CC[C@@H](CO)NCCN[C@@H](CC)CO` [ETHAMBUTOL] registered an MIC in assay [2] of 78.3 µM (≈ 16 µg/mL).
Turning to `COc1cc(-c2nnc(-c3ccncc3)o2)cc(OC)c1OC`, the MIC in assay [1] is 28.2 µM (≈ 8.85 µg/mL); in assay [2] it was 14.1 µM (≈ 4.42 µg/mL); in assay [3], 28.2 µM.
